Assay [1] has as its target Methylcytosine dioxygenase TET1 (Homo sapiens, UniProt Q8NFU7). The assay is described as follows: Inhibition of GST-tagged human TET1 (583 to 633 residues) expressed in Escherichia coli BL21 cells incubated for 30 mins by fluorescence polarization assay. The method in brief:
(§1)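 Competition fluorescence polarization assay. CXXC domain protein is held at 2× its own KD. All domains are expressed and purified by the same method. Standard deviations come from three separate measurements.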
For orientation: In fluorescence polarisation assays a small probe gives low polarisation when free and higher when bound to something large.

Assay [2] concerns the target T1, Lysine-specific demethylase 2A (Homo sapiens, UniProt Q9Y2K7).
T1 sequence (Q9Y2K7 whole entry): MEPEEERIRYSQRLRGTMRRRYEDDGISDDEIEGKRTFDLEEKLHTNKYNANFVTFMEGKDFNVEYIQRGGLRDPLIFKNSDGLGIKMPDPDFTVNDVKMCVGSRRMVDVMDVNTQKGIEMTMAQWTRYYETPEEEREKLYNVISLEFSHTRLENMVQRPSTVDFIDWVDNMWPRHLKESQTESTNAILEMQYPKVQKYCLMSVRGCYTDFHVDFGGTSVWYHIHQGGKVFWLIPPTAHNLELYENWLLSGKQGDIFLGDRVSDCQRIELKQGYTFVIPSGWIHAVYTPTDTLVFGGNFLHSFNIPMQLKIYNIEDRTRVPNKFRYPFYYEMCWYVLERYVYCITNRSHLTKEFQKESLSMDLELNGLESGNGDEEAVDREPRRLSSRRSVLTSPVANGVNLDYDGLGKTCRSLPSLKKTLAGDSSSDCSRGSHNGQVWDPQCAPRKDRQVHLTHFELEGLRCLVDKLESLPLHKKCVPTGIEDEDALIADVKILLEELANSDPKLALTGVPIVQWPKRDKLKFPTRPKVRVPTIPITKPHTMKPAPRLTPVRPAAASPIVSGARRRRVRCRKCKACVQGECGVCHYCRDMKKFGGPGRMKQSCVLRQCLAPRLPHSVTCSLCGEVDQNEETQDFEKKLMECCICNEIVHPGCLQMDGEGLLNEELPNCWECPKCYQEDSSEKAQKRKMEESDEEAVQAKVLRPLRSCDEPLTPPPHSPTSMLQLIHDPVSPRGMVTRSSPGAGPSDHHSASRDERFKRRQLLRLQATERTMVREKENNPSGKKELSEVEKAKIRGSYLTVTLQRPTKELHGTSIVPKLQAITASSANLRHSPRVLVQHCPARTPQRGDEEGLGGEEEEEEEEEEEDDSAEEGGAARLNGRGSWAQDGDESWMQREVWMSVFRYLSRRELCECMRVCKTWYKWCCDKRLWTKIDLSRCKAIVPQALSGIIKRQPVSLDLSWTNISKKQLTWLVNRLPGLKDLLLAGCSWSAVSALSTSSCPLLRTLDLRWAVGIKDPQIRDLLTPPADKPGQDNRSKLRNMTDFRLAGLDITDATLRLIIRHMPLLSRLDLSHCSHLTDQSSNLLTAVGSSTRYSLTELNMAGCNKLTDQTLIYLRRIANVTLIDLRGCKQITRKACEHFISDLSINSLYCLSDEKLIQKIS
The assay is described as follows: Inhibition of GST-tagged human KDM2A (562 to 618 residues) expressed in Escherichia coli BL21 cells incubated for 30 mins by fluorescence polarization assay. The method in brief: as §1

In assay [3] the target is T2, CXXC-type zinc finger protein 4 (Homo sapiens, UniProt Q9H2H0).
T2 sequence (Q9H2H0 whole entry): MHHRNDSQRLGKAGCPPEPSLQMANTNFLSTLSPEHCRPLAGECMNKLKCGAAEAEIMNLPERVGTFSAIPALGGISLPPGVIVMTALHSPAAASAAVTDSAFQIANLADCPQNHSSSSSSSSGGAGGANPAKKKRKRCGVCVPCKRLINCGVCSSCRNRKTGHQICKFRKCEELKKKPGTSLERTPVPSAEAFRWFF
The assay is described as follows: Inhibition of GST-tagged human IDAX (130 to 181 residues) expressed in Escherichia coli BL21 cells incubated for 30 mins by fluorescence polarization assay. An outline of the steps:
as §1

Methylcytosine dioxygenase TET1, sequence (Q8NFU7 whole entry, the tested form may be a part): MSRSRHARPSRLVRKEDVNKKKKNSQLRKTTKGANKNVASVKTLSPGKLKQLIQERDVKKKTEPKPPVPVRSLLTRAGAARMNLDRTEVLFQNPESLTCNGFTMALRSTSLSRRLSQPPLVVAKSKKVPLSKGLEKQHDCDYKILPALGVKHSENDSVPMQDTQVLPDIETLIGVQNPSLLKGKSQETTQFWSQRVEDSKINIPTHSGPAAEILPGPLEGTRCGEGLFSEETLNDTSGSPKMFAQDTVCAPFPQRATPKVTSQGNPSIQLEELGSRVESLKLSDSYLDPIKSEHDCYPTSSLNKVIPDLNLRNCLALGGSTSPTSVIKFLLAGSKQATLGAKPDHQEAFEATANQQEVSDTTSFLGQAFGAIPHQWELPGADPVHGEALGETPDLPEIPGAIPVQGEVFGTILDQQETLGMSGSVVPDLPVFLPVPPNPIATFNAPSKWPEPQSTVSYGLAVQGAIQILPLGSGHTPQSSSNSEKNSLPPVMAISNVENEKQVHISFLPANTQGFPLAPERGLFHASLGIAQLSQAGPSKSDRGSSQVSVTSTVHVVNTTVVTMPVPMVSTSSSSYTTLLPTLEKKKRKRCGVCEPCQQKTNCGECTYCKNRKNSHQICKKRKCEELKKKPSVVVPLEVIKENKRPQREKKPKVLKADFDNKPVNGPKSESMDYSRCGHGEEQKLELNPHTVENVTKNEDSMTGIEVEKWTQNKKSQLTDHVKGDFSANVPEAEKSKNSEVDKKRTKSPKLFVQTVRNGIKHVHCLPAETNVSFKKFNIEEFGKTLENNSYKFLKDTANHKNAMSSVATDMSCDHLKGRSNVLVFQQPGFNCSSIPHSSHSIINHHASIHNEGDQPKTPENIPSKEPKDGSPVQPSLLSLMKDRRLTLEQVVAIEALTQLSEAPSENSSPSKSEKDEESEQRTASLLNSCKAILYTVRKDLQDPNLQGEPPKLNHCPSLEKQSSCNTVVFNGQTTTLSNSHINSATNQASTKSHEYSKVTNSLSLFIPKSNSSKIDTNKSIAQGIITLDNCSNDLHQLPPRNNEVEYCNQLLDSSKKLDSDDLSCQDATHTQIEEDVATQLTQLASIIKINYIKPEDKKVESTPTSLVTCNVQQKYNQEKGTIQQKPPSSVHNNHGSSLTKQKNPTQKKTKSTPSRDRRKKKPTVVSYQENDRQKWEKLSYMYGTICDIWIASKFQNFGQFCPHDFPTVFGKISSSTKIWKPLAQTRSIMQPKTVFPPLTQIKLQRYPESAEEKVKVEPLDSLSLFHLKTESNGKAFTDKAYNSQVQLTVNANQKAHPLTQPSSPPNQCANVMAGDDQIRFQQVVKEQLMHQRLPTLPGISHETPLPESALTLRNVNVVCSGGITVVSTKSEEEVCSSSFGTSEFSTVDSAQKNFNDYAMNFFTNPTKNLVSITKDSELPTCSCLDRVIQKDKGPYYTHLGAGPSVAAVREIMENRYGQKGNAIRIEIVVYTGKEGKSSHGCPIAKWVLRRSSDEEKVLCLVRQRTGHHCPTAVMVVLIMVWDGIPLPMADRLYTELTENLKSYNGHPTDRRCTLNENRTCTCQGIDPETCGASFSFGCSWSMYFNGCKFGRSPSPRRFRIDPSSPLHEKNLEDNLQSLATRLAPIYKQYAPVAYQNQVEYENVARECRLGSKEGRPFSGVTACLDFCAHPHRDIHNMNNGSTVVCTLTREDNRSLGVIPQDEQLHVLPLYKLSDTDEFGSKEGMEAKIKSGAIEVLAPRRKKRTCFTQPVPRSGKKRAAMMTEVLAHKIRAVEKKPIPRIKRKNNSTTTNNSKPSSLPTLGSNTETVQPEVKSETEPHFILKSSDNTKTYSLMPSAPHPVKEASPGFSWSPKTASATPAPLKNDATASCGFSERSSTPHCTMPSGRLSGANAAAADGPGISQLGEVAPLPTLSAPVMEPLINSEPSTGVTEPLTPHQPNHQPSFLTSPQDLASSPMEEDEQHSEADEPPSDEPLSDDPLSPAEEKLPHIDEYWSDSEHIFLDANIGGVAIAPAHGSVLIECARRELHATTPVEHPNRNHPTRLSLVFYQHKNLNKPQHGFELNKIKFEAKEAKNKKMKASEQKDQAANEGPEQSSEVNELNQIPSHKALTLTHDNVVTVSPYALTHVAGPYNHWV

For the compound `C=CC(=O)N1CCC(C(=O)O)(c2ccccc2)CC1`, the 50% inhibitory concentration (IC50) – broadly, the concentration that gives 50% inhibition – turned out to be 11.3 µM in assay [1], 3.9 µM in assay [2] and 4 µM in assay [3].

Turning to `C=CC(=O)N1CCC(C(=O)O)(c2ccc(OCC)cc2)CC1`, the 50% inhibitory concentration (IC50) is 6.3 µM in assay [1], 4.2 µM in assay [2] and 1.2 µM in assay [3].

`C=CC(=O)N1CCC(C(=O)O)(c2ccc(OC)cc2)CC1`: the IC50 in assay [1] turned out to be 81 µM; in assay [2], 30 µM; in assay [3], 35 µM.

As to `C=CC(=O)N1CCC(C(=O)NS(=O)(=O)c2ccccc2)(c2ccccc2)CC1`, the results for the 50% inhibitory concentration (IC50) in assay [1], in assay [2] and in assay [3] were 107 µM, 30 µM and 23 µM, respectively.

Regarding `C=CC(=O)N1CCC(c2ccc(OC)cc2)(c2nnn[nH]2)CC1`, the 50% inhibitory concentration (IC50) stood at 31 µM in assay [1], 16.4 µM in assay [2] and 8.3 µM in assay [3].

For `C=CC(=O)N1CCC(c2ccccc2)(c2nnn[nH]2)CC1`, the values for the IC50 in assay [1], in assay [2] and in assay [3] were 11 µM, 4.4 µM and 2.4 µM, respectively.

Turning to `C=CC(=O)N1CCC(C(=O)O)(c2ccc(Cl)cc2)CC1`, the IC50 was 166 µM in assay [1], 33 µM in assay [2] and 33 µM in assay [3].

For the compound `C=CC(=O)N1CCC(c2cccc(OCC)c2)(c2nnn[nH]2)CC1`, the IC50 in assay [1] turned out to be 10.7 µM; in assay [2] it was 7.4 µM; in assay [3], 2.2 µM.

For the compound `C=CC(=O)N1CCC(c2ccc(OCC)cc2)(c2nnn[nH]2)CC1`, the half-maximal inhibitory concentration (IC50) in assay [1] is 24 µM; in assay [2] it was 36 µM; in assay [3] it was 8.9 µM.

These data come from ChEMBL document CHEMBL5120972, “Small-Molecule Inhibitors of the MLL1 CXXC Domain, an Epigenetic Reader of DNA Methylation” (ACS Med Chem Lett, 2022).
